In ChEMBL document CHEMBL4382209, “Comparison between porphin, chlorin and bacteriochlorin derivatives for photodynamic therapy: Synthesis, photophysical properties, and biological activity” (Eur J Med Chem, 2018):
Active and inactive are the calls of the source. The rule behind the calls is not given here.

Key:
[1] = Induction of singlet oxygen generation assessed as singlet oxygen quantum yield by measuring DPBF chemical oxidation in DMF solution incubated up to 8 mins at 5 mW/cm2 laser irradiation by UV-Vis spectrophotometry; assay type: functional
[2] = Dark toxicity in human ECA109 cells assessed as decrease in cell viability after 24 hrs by MTT assay; assay type: cell-based, ECa-109
ECa-109 cell line [3] = test: Phototoxicity against human ECA109 cells assessed as decrease in cell viability after 24 hrs at 16 J/cm2 irradiation by MTT assay; assay type: functional, cell-based; settings: ECa-109, light or radiation study
How it was run: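 Eca-109 cells (5×10^4/well, attached for 24 h) took up compound (0–16 μM) for 24 h. They were washed with PBS and irradiated with Nd:YAG laser at 16 J/cm²: 635 nm for porphins, 650 nm for chlorins, 730 nm for bacteriochlorins. MTT viability was read 24 h later, and IC50 was derived.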

[4] = Dark toxicity in human ECA109 cells assessed as cell survival at 20 uM after 24 hrs by MTT assay relative to control; assay type: cell-based, ECa-109; settings: read-out: Survival
How it was run: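 Eca-109 human esophageal carcinoma cells in RPMI-1640 with 10% FBS, trypsinised and seeded at 5×10^4 cells per well, attached for 24 h. Photosensitiser in medium (0 to 60 μM) was taken up for 24 h and the cells were not irradiated. Viability was read by MTT colorimetric assay 24 h after treatment.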

[5] = Induction of singlet oxygen generation assessed as singlet oxygen quantum yield by measuring DPBF chemical oxidation in DMF solution incubated up to 4 mins at 5 mW/cm2 laser irradiation by UV-Vis spectrophotometry; assay type: functional
ECa-109 cell line [6] = test: Antitumor activity against human ECA109 cells xenografted in BALB/c nude mouse assessed as tumor size at 5 mg/kg, iv treated for 24 hrs before 120 J/cm2 laser light irradiation for 5 mins and measured every other day up to 14 days (reference value: 785 +/- 37 mm3); assay type: functional
How it was run: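 Eca-109 s.c. xenografts (5×10^6 cells, right forelimb) were grown in female BALB/c nude mice to ~100 mm³. Compound 5 mg/kg in 0.2 mL went i.v. into the tail vein. At 24 h, restrained unanaesthetised mice got 730 nm laser at 120 J/cm² to the tumour. Controls received no PS or light; 6 mice/group. Volume LW²/2 was taken every two days for 14 days.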

[7] = Induction of singlet oxygen generation assessed as singlet oxygen quantum yield by measuring DPBF chemical oxidation in DMF solution incubated up to 5 mins at 5 mW/cm2 laser irradiation by UV-Vis spectrophotometry; assay type: functional
[8] = Drug uptake in mitochondria of human ECA109 cells at 10 uM after 4 hrs by Mito Tracker green dye-based confocal fluorescence microscopic method; assay type: ADME; settings: eca-109, 4 h
How it was run: (§1)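 Eca-109 cells were plated on poly-L-lysine-coated coverslips at 1×10^5 cells/mL. After 24 h, they took up 10 μM compound in the dark for 4 h at 37 °C. They were stained with Mito-tracker Green or Lyso-Blue for 20 min at 37 °C, rinsed, and fixed in 4% paraformaldehyde at 4 °C for 30 min. Confocal imaging used sequential scans, exciting at 490 nm (Mito), 373 nm (Lyso, PS).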

ECa-109 cell line [9] = test: Antitumor activity against human ECA109 cells xenografted in BALB/c nude mouse assessed as tumor size at 5 mg/kg, iv measured every other day up to 14 days; assay type: functional, organism-based
How it was run: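 Four-week-old female BALB/c nude mice were given 5×10^6 Eca-109 cells s.c. in PBS into the right forelimb. At about 100 mm³ (~14 days), the compound was given at 5 mg/kg in 0.2 mL via the lateral tail vein, with no irradiation; 6 mice/group. Orthogonal L and W were measured every two days for 14 days, and V = LW²/2.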

[10] = Drug uptake in lysosomes of human ECA109 cells at 10 uM after 4 hrs by Lyso Blue dye-based confocal fluorescence microscopic method; assay type: ADME, subcellular, Lysosome; settings: eca-109, 4 h; how it was run: as §1

Compound | DPBF oxidation rate constant [1] [×10⁻² k/min] | IC50 at 24 h [2] [µM] | IC50 (ECa-109 cell line [3]) [µM] | viability at 24 h, 20 µM [4] [%] | Activity [5] [×10⁻² k/min] | Activity (ECa-109 cell line [6]) [mm3] | Activity [7] [×10⁻² k/min] | Drug uptake [8] | Activity (ECa-109 cell line [9]) | Drug uptake [10]
COc1ccc(-c2c3nc(cc4ccc([nH]4)c(-c4ccc(OC)c(OCC(=O)O)c4)c4nc(cc5ccc2[nH]5)CC4)CC3)cc1OCC(=O)O | 38.7 | 187 | 3.09 | 80 | – | – | – | – | – | –
COc1ccc(-c2c3nc(cc4ccc([nH]4)c(-c4ccc(OC)c(OCCCC(=O)O)c4)c4nc(cc5ccc2[nH]5)C=C4)C=C3)cc1OCCCC(=O)O | 1.68 | 183 | 10.1 | 80 | – | – | – | – | – | –
COc1ccc(-c2c3nc(cc4ccc([nH]4)c(-c4ccc(OC)c(OCC(=O)O)c4)c4nc(cc5ccc2[nH]5)C=C4)C=C3)cc1OCC(=O)O | 2.41 | 158 | 12.5 | 80 | – | – | – | – | – | –
COc1ccc(-c2c3nc(cc4ccc([nH]4)c(-c4ccc(OC)c(OCCCC(=O)O)c4)c4nc(cc5ccc2[nH]5)CC4)CC3)cc1OCCCC(=O)O | – | > 300 | 2.47 | 80 | 48.6 | – | – | – | – | –
COc1ccc(-c2c3nc(cc4ccc([nH]4)c(-c4ccc(OC)c(OCCCC(=O)O)c4)c4nc(cc5ccc2[nH]5)CC4)C=C3)cc1OCCCC(=O)O | 19.8 | > 300 | 2.83 | 80 | – | – | – | – | – | –
COc1ccc(-c2c3nc(cc4ccc([nH]4)c(-c4ccc(OC)c(OCC(=O)O)c4)c4nc(cc5ccc2[nH]5)CC4)C=C3)cc1OCC(=O)O | 14.2 | 111 | 3.14 | 80 | – | – | – | – | – | –
O=C(O)CCCOc1cccc(-c2c3nc(cc4ccc([nH]4)c(-c4cccc(OCCCC(=O)O)c4)c4nc(cc5ccc2[nH]5)CC4)C=C3)c1 | 24.9 | > 300 | 2.65 | 80 | – | – | – | – | – | –
O=C(O)CCCOc1cccc(-c2c3nc(cc4ccc([nH]4)c(-c4cccc(OCCCC(=O)O)c4)c4nc(cc5ccc2[nH]5)C=C4)C=C3)c1 | 1.93 | 271 | 8.19 | 80 | – | – | – | – | – | –
O=C(O)CCCOc1cccc(-c2c3nc(cc4ccc([nH]4)c(-c4cccc(OCCCC(=O)O)c4)c4nc(cc5ccc2[nH]5)CC4)CC3)c1 | – | > 500 | 2.43 | 80 | – | 126 | 69.1 | Active | inactive | Active
O=C(O)COc1cccc(-c2c3nc(cc4ccc([nH]4)c(-c4cccc(OCC(=O)O)c4)c4nc(cc5ccc2[nH]5)CC4)CC3)c1 | 30.9 | 162 | 2.62 | 80 | – | – | – | – | – | –
O=C(O)COc1cccc(-c2c3nc(cc4ccc([nH]4)c(-c4cccc(OCC(=O)O)c4)c4nc(cc5ccc2[nH]5)C=C4)C=C3)c1 | 0.829 | 74.6 | 9.41 | 80 | – | – | – | – | – | –
O=C(O)COc1cccc(-c2c3nc(cc4ccc([nH]4)c(-c4cccc(OCC(=O)O)c4)c4nc(cc5ccc2[nH]5)CC4)C=C3)c1 | – | 91.8 | 3.31 | 80 | – | – | 4.06 | – | – | –
